Data on 1 compound can be found in ChEMBL document CHEMBL1255440, “An antimicrobial peptide that targets DNA repair intermediates in vitro inhibits Salmonella growth within murine macrophages” (Antimicrob Agents Chemother, 2010).

In data set [1] the test system is Salmonella typhimurium. Description: Antibacterial activity against 1 MOI Salmonella enterica subsp. enterica serovar Typhimurium infected in mouse peritoneal macrophages assessed as reduction in bacterial growth at 150 uM after 24 hrs relative to DMSO control. It counts as functional. Also noted: scale not given: the % may be the effect or the level left. The essentials:
(§1)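 J774A.1 cells or thioglycolate-elicited BALB/c peritoneal macrophages seeded at 200,000/well, overnight 37°C 5% CO2; infected with GFP strain SDT1416, 1 h invasion, washed, 1 h in DMEM with 15 μg/ml gentamicin. Then fresh DMEM plus 15 μg/ml gentamicin with or without peptide (DMSO vehicle) for 24 h at 37°C; macrophages lysed with 1% Triton X-100, plated on LB agar for CFU.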

In data set [2] the test system is Salmonella typhimurium. Briefly: Antibacterial activity against 10 MOI Salmonella enterica subsp. enterica serovar Typhimurium G785 transfected with SOS-inducible beta-galactosidase reporter infected in mouse J774A1 cells assessed as SOS induction at 100 uM after 4 hrs postinfection. The data set is classed as functional, J774.A1. Put shortly:
(§2)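 J774A.1 cells infected at MOI 10 with sulA promoter-lacZ reporter strain G785 using the gentamicin-protection protocol, treated with peptide (DMSO vehicle controls) plus 15 μg/ml gentamicin for 4 or 24 h. Released bacteria were plated for colony counts in parallel, and were incubated with 33 μM C12FDG (with 0.2 mM EDTA) in LB for 2 h at 37°C. Flow cytometry gave % fluorescein-positive among LPS-antibody-positive particles; Wilcoxon exact test.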

The test system of data set [3] is Salmonella typhimurium. Briefly: Antibacterial activity against 10 MOI Salmonella enterica subsp. enterica serovar Typhimurium G785 transfected with SOS-inducible beta-galactosidase reporter infected in mouse J774A1 cells assessed as bacterial number at 50 uM after 24 hrs postinfection. The data set is classed as functional, J774.A1. Put shortly:
as §2

In data set [4] the test system is Salmonella typhimurium. Description: Antibacterial activity against 10 MOI Salmonella enterica subsp. enterica serovar Typhimurium G785 transfected with SOS-inducible beta-galactosidase reporter infected in mouse J774A1 cells assessed as SOS induction at 150 uM after 24 hrs postinfection. The data set is classed as functional, J774.A1. The essentials: as §2
Data set [5] can be described thus: Cytotoxicity against mouse J774A1 cells assessed as reduction in metabolic activity at 100 uM after 24 hrs by MTT assay. The data set is classed as ADME, cell-based, J774.A1. As to conditions: read-out: INH; call rule not given here. Put shortly:
(§3)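 Cells seeded at 40,000/well in 96-well plates, overnight 37°C 5% CO2, then treated 24 h in fresh DMEM. MTT (4 mg/ml stock in PBS) added for up to 3 h. Formazan solubilized overnight at 37°C in SDS/dimethylformamide/acid lysis buffer, OD read at 575 nm. Paired t tests.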
On the technique in general: Tetrazolium dyes change colour on reduction, which living cells bring about.

Data set [6] can be described thus: Cytotoxicity against mouse peritoneal macrophages assessed as increase in metabolic activity at 150 uM after 24 hrs by MTT assay. The data set is classed as ADME, cell-based. The following applies: peritoneal macrophage cell. Put shortly:
as §3

The nature of data set [7]: Cytotoxicity against mouse peritoneal macrophages assessed as live cells at 150 uM by calcein AM assay. The following applies: read-out: Activity. The data set is classed as cell-based, Peritoneal macrophage cell. The essentials: (§4)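 Cells seeded at 300,000/well and allowed to adhere, then given fresh DMEM with or without peptide for 24 h. Cells trypsinized, stained with a mammalian Live/Dead viability/cytotoxicity kit and analyzed by flow cytometry. Wilcoxon exact test.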

A short description of data set [8]: Cytotoxicity against mouse peritoneal macrophages assessed as dead cells at 100 uM by propidium iodide assay. As to conditions: peritoneal macrophage cell. The data set is classed as cell-based. The essentials: as §4
Data set [9] in a line: Cytotoxicity against mouse peritoneal macrophages assessed as dead cells at 150 uM by propidium iodide assay. The following applies: peritoneal macrophage cell. It counts as cell-based. The essentials: as §4
The subject of data set [10] is J774.A1. Briefly: Drug uptake in mouse J774A1 cells assessed as total peptide concentration at 50 uM after 5 hrs at 37 degC by HPLC analysis. It counts as ADME, cell-based. The following applies: j774.a1, 5 h. The essentials:
(§5)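 J774A.1 cells were seeded at 300,000 per well and allowed to adhere for 24 h at 37°C in 5% CO2. Medium was replaced with DMEM containing unlabeled peptide, and cells were held at 37°C or 4°C. After three washes in ice-cold PBS, cells were lysed in NP-40 buffer and debris spun out. Reverse-phase HPLC was read at 280 nm. Peaks at 17.5 and 17.75 min were integrated against a standard curve. Intracellular mM was calculated from 300,000 cells at 1 pl each, using monomer mass.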

Data set [11] concerns J774.A1. Description: Drug uptake in mouse J774A1 cells assessed as total peptide concentration at 150 uM after 24 hrs at 37 degC by HPLC analysis. The data set is classed as ADME, cell-based. As to conditions: j774.a1, 24 h. Put shortly:
(§6)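 J774A.1 cells were incubated with unlabeled peptide for 5 or 24 h at 37°C or 4°C, washed in ice-cold PBS and lysed with NP-40 buffer. Lysates were run on reverse-phase HPLC with an acetonitrile/0.1% TFA gradient and A280 fractions. Monomer (~17.5 min) and dimer (~17.75 min) peak areas were compared against a standard curve. Intracellular mM was calculated using 300,000 cells and 1 pl/cell, with concentration expressed as monomer mass.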

The subject of data set [12] is J774.A1. Briefly: Drug uptake in mouse J774A1 cells assessed as total peptide concentration at 50 uM after 24 hrs at 37 degC by HPLC analysis. It counts as ADME, cell-based. The following applies: j774.a1, 24 h. The essentials:
as §5

Data set [13] concerns J774.A1. Briefly: Drug uptake in mouse J774A1 cells at 10 uM after 4 hrs at 4 degC by confocal laser microscopy. The data set is classed as ADME, cell-based. The following applies: j774.a1, 4 h. The essentials: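 Cells were seeded at 200,000 per chamber-slide well and left to adhere overnight at 37°C. They were then exposed in DMEM to peptide carrying an N-terminal rhodamine label, at 37°C or, where stated, 4°C. Cells were washed three times in PBS, fixed in 4% paraformaldehyde for 30 min, and mounted in antifade. Optical slices near the cell centre were imaged by confocal laser microscopy.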

Data set [14] concerns Salmonella typhimurium. Briefly: Antibacterial activity against Salmonella enterica subsp. enterica serovar Typhimurium SDT1416. It counts as functional. Put shortly:
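MIC by NCCLS broth microdilution against GFP-expressing strain SDT1416.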

Data set [15] relates to J774.A1. Briefly: Drug uptake in mouse J774A1 cells assessed as dimer to monomer peptide ratio at 100 uM after 5 hrs at 37 degC by HPLC analysis. The data set is classed as ADME, cell-based. As to conditions: j774.a1, 5 h. Put shortly: as §6
The test system of data set [16] is J774.A1. Description: Drug uptake in mouse J774A1 cells assessed as dimer to monomer peptide ratio at 100 uM after 5 hrs at 4 degC by HPLC analysis. The data set is classed as ADME, cell-based. As to conditions: j774.a1, 5 h. Put shortly: as §6
The test system of data set [17] is J774.A1. Briefly: Drug uptake in mouse J774A1 cells assessed as dimer to monomer peptide ratio at 150 uM after 5 hrs at 4 degC by HPLC analysis. The data set is classed as ADME, cell-based. As to conditions: j774.a1, 5 h. Put shortly: as §6
Data set [18] has as its system Salmonella typhimurium. Briefly: Antibacterial activity against 1 MOI Salmonella enterica subsp. enterica serovar Typhimurium infected in mouse J774A1 cells assessed as fold reduction in bacterial growth at 100 uM after 12 hrs. It counts as functional, J774.A1.
Data set [19] has as its system Salmonella typhimurium. Description: Antibacterial activity against 1 MOI Salmonella enterica subsp. enterica serovar Typhimurium infected in mouse J774A1 cells assessed as reduction in bacterial growth at 100 uM after 24 hrs. Also noted: scale not given: the % may be the effect or the level left. The data set is classed as functional, J774.A1. Put shortly:
as §1

In data set [20] the test system is Salmonella typhimurium. Description: Antibacterial activity against 1 MOI Salmonella enterica subsp. enterica serovar Typhimurium infected in mouse peritoneal macrophages assessed as reduction in bacterial growth at 50 uM after 24 hrs. The data set is classed as functional. Also noted: scale not given: the % may be the effect or the level left. The essentials: as §1

Data set [21] deals with J774.A1. Description: Drug uptake in mouse J774A.1 cells assessed as dimer to monomer peptide ratio at 100 uM after 24 hrs at 4 degC by HPLC analysis. The following applies: J774A.1, 24 h.
Data set [22] deals with J774.A1. Description: Drug uptake in mouse J774A.1 cells assessed as dimer to monomer peptide ratio at 150 uM after 24 hrs at 4 degC by HPLC analysis. As to conditions: J774A.1, 24 h.
In data set [23] the test system is J774.A1. Description: Drug uptake in mouse J774A1 cells at 10 uM after 5 hrs in presence of 100 nM wortmannii PI3K inhibitor by confocal laser microscopy. The following applies: j774.a1, 5 h.

In brackets after ≈: the same amount, converted by molar mass.

A word on the MIC: it is the lowest concentration that inhibits growth of the organism. Consider `N=C(N)NCCC[C@@H](NC(=O)[C@@H](CS)NC(=O)[C@@H](Cc1ccc(O)cc1)NC(=O)[C@@H](Cc1c[nH]c2ccccc12)NC(=O)[C@@H](CCCNC(=N)N)NC(=O)[C@H](N)Cc1c[nH]c2ccccc12)C(=O)O`, for which the Activity in [1] stood at 83%; in data set [2], 1.3%; in data set [3], 45.2%; in data set [4], 28.4%; in data set [6] it was 18%; in data set [8], 3.1%. The Activity is 9.2% in data set [9], 85.1% in data set [19] and 34% in data set [20]. Further, in data set [5], the cytotoxicity at 24 h, 100 µM is 17.3%. In addition, the viability at 150 µM in [7] is 87.9%. Further, the Drug uptake in data set [10] is 0.9 mM; in data set [11], 30.1 mM; in data set [12], 1.4 mM; in [13], “Not Active”; in data set [23] it was “Not Active”. In data set [14], the MIC was 64 µM (≈ 62 µg/mL). Besides, the Ratio in [15] is reported as 2.6; in [16] it was 2.7; in data set [17], 8.8; in [21] it was 11.5; in [22], 15.5. The fold change (FC) in data set [18] was less than 50.
